Measured values as given in ChEMBL document CHEMBL4020824, “Discovery of Potent and Orally Bioavailable Dihydropyrazole GPR40 Agonists” (J Med Chem, 2018).
pEC50: −log10 of the molar value. Activity calls are given as the source filed them. The calls are words filed in the database; no cut-off is given here.

What was measured:
[1] = target: T1, Free fatty acid receptor 1 (Homo sapiens, UniProt O14842); experiment: Agonist activity at human GPR40 expressed in CHOA12 cells assessed as induction of Ca2+ mobilization by FLIPR assay; format: functional, cell-based
T1 sequence (O14842 whole entry): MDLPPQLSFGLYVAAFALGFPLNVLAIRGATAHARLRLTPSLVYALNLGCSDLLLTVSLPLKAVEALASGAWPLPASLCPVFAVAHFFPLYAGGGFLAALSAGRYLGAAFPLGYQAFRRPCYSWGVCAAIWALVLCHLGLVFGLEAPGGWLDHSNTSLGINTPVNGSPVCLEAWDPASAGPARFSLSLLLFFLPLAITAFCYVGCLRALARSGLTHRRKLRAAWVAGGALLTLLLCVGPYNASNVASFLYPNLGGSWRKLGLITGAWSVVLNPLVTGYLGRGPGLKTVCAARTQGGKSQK

[2] = target: T1, Free fatty acid receptor 1; experiment: Agonist activity at human GPR40 expressed in CHOA12 cells assessed as induction of Ca2+ mobilization at 8.3 uM by FLIPR assay relative to compound 2; format: functional, cell-based
Liver [3] = experiment: (§1) Drug level in human liver microsomes treated with 2-((4S,5S)-1-(4-(((3R,4R)-1-(5-Chloro-2-methoxypyridin-4-yl)-3-methylpiperidin-4-yl)oxy)phenyl)-4-methyl-3-(trifluoromethyl)-4,5-dihydro-1H-pyrazol-5-yl)acetic acid at 1 to 3 uM incubated for 20 mins in presence of NADPH measured after 90 mins by LC/MS/MS analysis; format: ADME, microsome
Outline: (§2)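 Human or rat liver microsomal incubations. The read-outs were % parent remaining, % D-ring dealkylation metabolites, % GSH adducts, and half-life (min). The metabolites followed were CYP450-mediated oxidative de-alkylation products (phenols) and GSH conjugates.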

Liver [4] = experiment: as §1, with “rat” for “human”; format: ADME, microsome; outline: as §2

pEC50 [1]	Activity [2]	other results	Compound
5.27 to 5.55	Active		COc1ccc(F)c(N2CCC(Oc3ccc(N4C[C@H](C(F)(F)F)C[C@@H]4CC(=O)O)cc3)C2)c1 (stereo not given in full)
7.15			COc1ccc(F)c(N2CC[C@@H](Oc3ccc(N4N=C(C(F)(F)F)[C@@H](C)[C@@H]4CC(=O)O)cc3)[C@H](F)C2)c1
	Active		COc1ccc(F)c(N2CCC(Cc3ccc(N4C[C@H](C(F)(F)F)C[C@@H]4CC(=O)O)cc3)CC2)c1
6.66			CCOc1ccc(F)c(N2CCC(Oc3ccc(N4N=C(C(F)(F)F)[C@@H](C)[C@@H]4CC(=O)O)cc3)CC2)c1
		Drug uptake (Liver [3]): Metabolite_Detected; Drug uptake (Liver [4]): Metabolite_Detected	C[C@@H]1CN(c2cc(O)ncc2Cl)CC[C@H]1Oc1ccc(N2N=C(C(F)(F)F)[C@@H](C)[C@@H]2CC(=O)O)cc1
7.00			COc1ccc(Cl)c(N2CCC(Oc3ccc(N4N=C(C(F)(F)F)[C@@H](C)[C@@H]4CC(=O)O)cc3)CC2)c1
5.59 to 5.92	Active		COc1ccc(F)c(N2CCC(Oc3ccc(N4CCC[C@@H]4CC(=O)O)cc3)CC2)c1
	Active		COc1ccc(F)c(N2CC[C@@H](COc3ccc(N4C[C@H](C(F)(F)F)C[C@@H]4CC(=O)O)cc3)C2)c1
6.60			C[C@@H]1C(C(F)(F)F)=NN(c2ccc(OC3CCN(c4cc(Cl)ccc4Cl)CC3)cc2)[C@H]1CC(=O)O
6.17			COc1ccc(C#N)c(N2CCC(Oc3ccc(N4N=C(C(F)(F)F)[C@@H](C)[C@@H]4CC(=O)O)cc3)CC2)c1
	Active		COc1ccc(F)c(N2CC[C@H](COc3ccc(N4C[C@H](C(F)(F)F)C[C@@H]4CC(=O)O)cc3)C2)c1
6.07 to 6.41			C[C@@H]1C(C(F)(F)F)=NN(c2ccc(OC3CCN(c4cccc(F)n4)CC3)cc2)[C@H]1CC(=O)O
